This is a sample that favours compounds with a hit; in the whole collection about 3.1% have one here.
Env fusion inh: blocks HIV Env-driven cell-cell fusion | hit rate 1.1% among 360,000 | AID 651610 | HeLa-JRFL Env/CEM21 cell fusion, luciferase | inhibition, % at 12.3 µM;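 active means mean replicate inhibition score of at least 50 and every replicate individually at or above 50; inconclusive means only one of the two criteria met; inactive means mean below 50 and not all replicates reaching 50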;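 further: 0% = plate neutral controls and 100% = maraviroc near 300 nM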
FGF22 binding: binders of recombinant human FGF22 by thermal shift; hit rate 1.5% among 340,000; AID 651658; SYPRO orange fluorescence; percent of sucrose octasulfate shift, DMSO zero; Q9HCT0; activity (Tm shift, normalised), % at 9.99 µM;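 active means mean Tm shift, scaled 0 neutral to 100 positive control, at about 1.3% or above, every replicate too, limit read from the data; inconclusive means no clear call, values can overlap the other calls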
Target sequence (Q9HCT0 whole entry, looked up): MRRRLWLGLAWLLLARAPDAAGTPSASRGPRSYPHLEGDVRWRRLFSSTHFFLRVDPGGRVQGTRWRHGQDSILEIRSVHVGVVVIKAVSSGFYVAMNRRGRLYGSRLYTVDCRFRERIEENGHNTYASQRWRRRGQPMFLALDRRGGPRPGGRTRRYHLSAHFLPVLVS
PGC1a acetyl inh: PGC1a acetylation modulation, inhibitor mode; hit rate 0.17% among 350,000; inhibition, % at 15.6 µM; U2OS PGC1a acetylation, AlphaScreen anti-acetyl-lysine; with virally co-expressed GCN5 acetyltransferase;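 active means every replicate shows inhibition of at least 40%; inconclusive means mean inhibition at least 40% but some replicate below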;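 further: 0% = neutral control wells and 100% = positive control wells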
PAX8 reporter: inhibitors of PAX8 transcriptional activity in RMG-I cells. RMG-I TPO-luciferase reporter, SteadyGlo, 24 h. inhibition, % at 12.6 µM. hit rate 1.2% among 360,000;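 active means mean replicate inhibition at least 60% with every replicate also reaching 60%; inconclusive means only one of the two criteria is met; inactive means mean below 60% and not all replicates reaching 60%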;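 further: luciferase light reporting Pax8 driven TPO promoter activity; plate controls were median of neutral control wells for no effect and mitoxantrone controls for full effect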
EWS-Fli block: inhibitors of EWS/Fli oncoprotein transcriptional activity. A673 NR0B1-luciferase reporter, viability-normalised. inhibition, % at 12.6 µM. hit rate 0.67% among 350,000;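 active means mean inhibition of at least 50% after viability correction, with every replicate also passing that limit; inconclusive means mean reaches 50% but only one of two replicates passes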;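 further: firefly luciferase signal divided by Alamar Blue viability fluorescence both relative to DMSO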
FN deposition inh: fibronectin deposition inhibition; AID 743247; AH1F fibroblasts, Alexa488-fibronectin deposition fluorescence, overnight; inhibition, % at 12.6 µM; hit rate 0.086% among 350,000;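 active means mean inhibition across replicates of 30% or more, regardless of how many single replicates reach that level; inconclusive means mean under 30% yet at least half of replicates reach 30%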;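 further: positive control wells lacked labelled fibronectin entirely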
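Schedule: 1 h cell adhesion before compound, then overnight fibronectin incubation; test system: AH1F fibroblast monolayer depositing Alexa488-labelled fibronectin into matrix; quantity: 10000 AH1F cells per well; probe or stimulus: fluorescent fibronectin at 24 nM final; signal: fluorescence, ex 485 nm, em 525 nm; evaluation: percent inhibition as loss of matrix-bound fibronectin fluorescence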
DNA binder FP: binds DNA displacing acridine orange; shares compounds with EWS-Fli block; AC35, µM (doses to about 68 µM), inactives show at the highest dose activity change, negative = DNA binding; hit rate 2% among 640; salmon sperm DNA acridine orange fluorescence polarization; AID 720586;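 active means fitted curve reaches a 35% signal fall AC35 below twice the sample's top valid tested dose, actives reach about 48 µM in these data; inactive means the rest, including activity in the rising direction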;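 further: lower polarization ratio signals compound binding to DNA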
Starred values were filed as active, the others as inactive; ? = inconclusive; . = no result given; ! = repeats disagree; [ ] = dose if it differs, or a comment.

SMILES	Env fusion inh	FGF22 binding	PGC1a acetyl inh	PAX8 reporter	EWS-Fli block	FN deposition inh	DNA binder FP
COc1cc(/C=C/C(=O)OCC(=O)NC(=O)NC(C)C)ccc1OCC#N	12	.	.	3	.	-4	.
C[C@H]1CN([C@@H](C)CO)C(=O)c2cc(N(C)C)ccc2O[C@@H]1CN(C)Cc1ccc(C(=O)Nc2ccccc2N)cc1	-28[16.7 µM]	0	-22	59	65*	.	-3%
O=C(O)CN1C(=O)/C(=C\c2ccccc2OCc2ccc(Cl)cc2Cl)SC1=S	35	0	6	2	59*	-4	-6%
O=C(C[C@@H]1C=C[C@@H](NC(=O)C2CC2)[C@@H](CO)O1)NCc1ccncc1	29[16.7 µM]	0	5	-2	-5	19	.
C[C@H](CO)N1C[C@H](C)[C@@H](CN(C)C(=O)Nc2ccccc2)Oc2ccc(NC(=O)Cc3cn(C)c4ccccc34)cc2C1=O	7[16.7 µM]	0	-7	8	-3	.	.
Cc1ccc(S(=O)(=O)Nc2ccc3c(c2)CC(=O)N([C@H](C)CO)C[C@H](C)[C@H](CN(C)Cc2ccc(Cl)c(Cl)c2)O3)cc1	11[16.7 µM]	-1	0	7	-13	4	.
CN(C[C@H]1N[C@@H](CO)[C@@H]1c1ccc(C2=CCCC2)cc1)C(=O)c1ccc(F)cc1	.	1	79*	108*	73*	-26	-14%
COc1ccc(N2CCN(C(=O)c3cc4c(-c5cccc(OC)c5)nn(C)c4s3)CC2)cc1	15	.	-5	18	.	-16	.
COc1ccc(-c2cc(CNc3nc(NC(C)C)nc4cc(-c5ccccc5)sc34)on2)cc1	-34	0	18	104*	54*	-4	-1%
N#CC1=C(N)Oc2cc(N)ccc2C1c1cccc(F)c1 (stereo unspecified)	-45	0	-81	25	53*	19	-9%
CN=c1scc(-c2cccs2)n1/N=C/c1ccccc1O	57*	1	.	118*	93*	.	-7%
C[C@@H]1CN([C@H](C)CO)S(=O)(=O)c2ccc(C#CC3CC3)cc2O[C@@H]1CN(C)Cc1ccccc1F	37[16.7 µM]	0	-32	.	61*	-4	-10%
C[C@@H]1CN([C@@H](C)CO)C(=O)Cc2cc(NC(=O)Nc3ccc(C(F)(F)F)cc3)ccc2O[C@@H]1CN(C)Cc1ccc(C(=O)Nc2ccccc2N)cc1	-33[16.7 µM]	0	-3	.	55*	.	-4%
O=C1C=C(O)c2cccc(O)c2C1=O	.	0	5	.	9	.	.
O=C(CC1CC1)N[C@H]1CC[C@@H](CCNS(=O)(=O)c2ccc(F)cc2)O[C@H]1CO	-8[16.7 µM]	0	-7	-7	1	4	.
CC(=NNc1ccc2ccccc2n1)c1ccccc1O	18	0	.	32	74*	-10	-15%
COc1ccc(NC(=O)Nc2cccc3c2O[C@H](CN(C)Cc2ccc(Oc4ccccc4)cc2)[C@H](C)CN([C@@H](C)CO)C3=O)cc1	-1[16.7 µM]	-1	15	2	4	.	.
O=C(c1ccc(F)cc1)N1CCCCN2[C@H](C1)[C@@H](c1ccc(-c3ccc(F)cc3)cc1)[C@@H]2CO	.	0	-3	23	-9	.	.
C[C@@H]1CN([C@@H](C)CO)C(=O)c2cc(NS(=O)(=O)c3ccc(Cl)cc3)ccc2O[C@@H](C)CCCCO[C@@H]1CN(C)C(=O)Cc1ccccc1	8[16.7 µM]	0	0	29	-2	1	.
COC(=O)C[C@@H]1CC[C@@H]2[C@@H](COc3ccc(NC(=O)Nc4ccccc4C)cc3C(=O)N2C)O1	5[16.7 µM]	0	-5	13	66*	-7	-13%
CC(C)CC#Cc1cnc2c(c1)C(=O)N([C@@H](C)CO)C[C@@H](C)[C@H](CN(C)C(=O)Cc1cccnc1)O2	0[16.7 µM]	0	7	.	2	-13	.
O=C(Cc1nn[nH]n1)c1ccccc1O	12	0	.	15	68*	.	-2%
O=C(C1CC1)N1CCC(c2nc(-c3ccc(S(=O)(=O)NCC4CCCO4)cc3)no2)CC1 (stereo unspecified)	.	0	.	.	14	.	.
COCCCNc1ccn2nc(-c3ccccc3)cc2n1	63*	0	.	10	57*	-8	-9%
C[C@H](CO)N1C[C@H](C)[C@@H](CN(C)S(=O)(=O)c2ccc(Cl)cc2)Oc2ccc(NC(=O)C3CC3)cc2CC1=O	.	0	-4	-11	4	-1	.
SMILES	Env fusion inh	FGF22 binding	PGC1a acetyl inh	PAX8 reporter	EWS-Fli block	FN deposition inh	DNA binder FP
Nc1ccc(Oc2cccc(Oc3ccc(N)cc3)c2)cc1	31	0	.	13	78*	4	3%
CCN(C(=O)CSc1nnc(-c2ccccc2Br)o1)C1CCS(=O)(=O)C1 (stereo unspecified)	-2	0	6	4	5	.	.
Cc1noc(C)c1S(=O)(=O)Nc1ccc2c(c1)C(=O)N([C@H](C)CO)C[C@@H](C)[C@H](CN(C)Cc1ccc(C(=O)O)cc1)OCCCC[C@@H](C)O2	-13[16.7 µM]	1	-7	-24	-14	-17	.
COC(=O)C[C@@H]1CC[C@@H]2[C@@H](COc3ccc(NC(=O)Nc4ccc(C#N)cc4)cc3C(=O)N2C)O1	29[16.7 µM]	0	10	-5	78*	-6	12%
COC(=O)C[C@@H]1CC[C@@H]2[C@@H](COc3ccc(NC(=O)Nc4cccc(Cl)c4)cc3C(=O)N2C)O1	40[16.7 µM]	0	-1	15	77*	-1	14%
CCOc1ccc(-c2cc(CCCC(=O)NCc3ccc(C)cc3)no2)cc1	72	0	-15	-1	61*	-3	-9%
CC(=O)C1=C(C)N(Cc2ccc(Br)cc2)C(=S)NC1c1cccc(Br)c1 (stereo unspecified)	?	0	.	16	1	10	.
O=C(CCCCl)Nc1nc(-c2ccc3c(c2)OCCO3)cs1	-44	0	2	-255	57*	-4	-5%
C[C@@H]1CN([C@@H](C)CO)S(=O)(=O)c2ccc(C3=CCCCC3)cc2O[C@@H]1CN(C)C(=O)Cc1ccccc1	-8[16.7 µM]	-1	-4	.	22	-3	.
COc1ccc(N=C(NN)c2ccc3ccccc3n2)cc1	25	0	-20	.	72*	2	-1%
CCN1CCN(/C=N/c2nc3c(s2)CCCC3)CC1	.	0	-5	.	57*	.	-10%
COc1cc(/C=C/C(=O)/C=C(O)/C=C/c2ccc(O)c(OC)c2)ccc1O	.	0	.	1	81*	0	30µM*

Screening data (PubChem)
